Screens deposited in PubChem by several laboratories.
AHR act – activates the human aryl hydrocarbon receptor. P35869. AID 2796. 2.5% of 320,000 active. AHR-responsive luciferase reporter cells, luminescence. activation, % at 5 µM; in the data active means activation above about 47%;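 further: 0% = vehicle wells and 100% = reference agonist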
SR-BI uptake up – SR-BI HDL lipid transfer activation | CHO ldlA[mSR-BI] cells, DiI-HDL uptake fluorescence, 3 h; 100 = double the neutral-control signal | activation, % at 12.5 µM | 0.096% of 320,000 active;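 active means mean replicate activation of at least 60% and every replicate at or above 60%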;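 further: 0% = median plate neutral-control signal and 100% = twice that signal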
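Assay system: LDL receptor-deficient CHO ldlA cells overexpressing murine SR-BI / Medium: BSA-supplemented, HEPES-buffered Ham's F12, pH 7.4 / Probe or stimulus: DiI-labelled HDL at 10 µg/mL final / Timing: compound with DiI-HDL co-incubation, 3 h at 37 °C / Technique: bottom-read cell fluorescence after medium removal, ex 550/em 595 nm / Measure: HDL uptake via cellular fluorescence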
Hep lipid drop – modulators of hepatic lipid droplet formation; inhibition, % at 6.5 µM; AML12 mouse hepatocytes, oleate lipid droplets, BODIPY imaging; 0.4% of 240,000 active;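 active means lipid droplet intensity inhibited by at least 50%, with more than 500 cells counted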
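Assay system: AML12 hepatocytes (mouse) / Also added: 100 µM oleic acid challenge / Times: overnight treatment with compound plus oleate / Detection: high-content imaging of BODIPY-stained droplets and DAPI nuclei / Evaluation: % inhibition of lipid droplet signal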
Yeast superoxide – lowers age-related superoxide in aged yeast cells. S. cerevisiae aged cells, superoxide DHE fluorescence; active compounds read low. superoxide response (% of plate mean), % at 10 µM. 0.18% of 330,000 active. AID 2690;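 active means superoxide response under a set limit, about three screen SD below normal, cut at about 65% in these data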;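 further: yeast aged for seven days with compound at 30 °C before DHE staining; 100% = average MFI of all compound-treated wells on the plate with controls excluded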
SR-BI DiI inh – blocks mouse SR-BI lipid uptake from DiI-HDL; Q61009; ldlA[mSR-BI] CHO cells, DiI-HDL uptake fluorescence, 3 h; inhibition, % at 12.5 µM; 0.96% of 320,000 active; AID 488896;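 active means mean replicate inhibition of at least 70% and a set share of replicates each scoring 70 or more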;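 further: 0% = median of neutral control wells and 100% = median of positive control wells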
Target sequence (Q61009 whole entry, looked up): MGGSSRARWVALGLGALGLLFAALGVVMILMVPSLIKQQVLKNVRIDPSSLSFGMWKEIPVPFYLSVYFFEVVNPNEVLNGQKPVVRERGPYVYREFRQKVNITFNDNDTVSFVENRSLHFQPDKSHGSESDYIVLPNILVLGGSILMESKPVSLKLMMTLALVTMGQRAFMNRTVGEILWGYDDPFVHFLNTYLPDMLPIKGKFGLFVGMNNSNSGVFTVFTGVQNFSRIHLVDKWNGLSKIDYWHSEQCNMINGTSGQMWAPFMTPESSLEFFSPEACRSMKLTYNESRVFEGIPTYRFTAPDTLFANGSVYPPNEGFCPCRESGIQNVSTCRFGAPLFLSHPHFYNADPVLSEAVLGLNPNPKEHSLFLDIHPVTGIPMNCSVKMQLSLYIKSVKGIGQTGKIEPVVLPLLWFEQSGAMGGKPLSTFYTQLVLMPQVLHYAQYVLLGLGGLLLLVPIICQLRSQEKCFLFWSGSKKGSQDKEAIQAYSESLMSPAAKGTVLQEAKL
SMARCA2 activ – increases SMARCA2 function in MMTV reporter cells. activation, % at 9.1 µM. 1% of 370,000 active. AID 652017. MG213 cells, MMTV-luciferase reporter, dexamethasone, overnight; in the data active means activation above about 7.8%;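 further: 0% = vehicle wells and 100% = reference activator wells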
Superoxide pick – yeast aging superoxide inhibition, cherry pick confirmation | shares compounds with Yeast superoxide | S. cerevisiae aging, superoxide DHE fluorescence; active compounds read low | superoxide response (% of plate), % at 10 µM | 1% of 850 active;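 active means superoxide signal below 65% of the plate average of sample wells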;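 further: cells aged with compound for 7 days at 30 degrees C before staining; 100% equals mean DHE fluorescence of all compound wells on the plate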
DHE counter – counter-screen for compounds affecting DHE oxidation and fluorescence in yeast; shares compounds with Yeast superoxide; S. cerevisiae BY4741, flow cytometry; active compounds read low; fluorescence response, % at 10 µM; 850 tested, under 10 active; AID 435000;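 active means fluorescence response below 15%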;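 further: percent of the mean fluorescence averaged over all compound wells on the plate; lower means stronger quenching of DHE signal or ROS scavenging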
AHR act confirm – confirmation of human aryl hydrocarbon receptor activators; shares compounds with AHR act; human cells, AHR-responsive luciferase reporter, luminescence; activation, % at 9 µM; 87% of 2,300 active; AID 2845; in the data active means activation above about 49%;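 further: HepG2 hepatoma cells carrying a DRE-driven firefly luciferase reporter; 0% = vehicle wells and 100% = reference agonist wells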
PXR act counter – activates human PXR in AHR activator counter-screen | shares compounds with AHR act | cell-based PXR reporter, luciferase luminescence | activation, % at 11.6 µM | 88% of 2,300 active; in the data active means activation above about 11%;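 further: human hepatoma DPX-2 cells expressing full-length human PXR; 0% = DMSO and 100% = reference agonist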
An asterisk follows results filed as active; . = no result shown. The list is not random: actives were taken first. Their share in the collection is about 4.3%.

SMILES	AHR act	SR-BI uptake up	Hep lipid drop	Yeast superoxide	SR-BI DiI inh	SMARCA2 activ	Superoxide pick	DHE counter	others
CC(N)Cc1c[nH]c2ccc(OCc3cccs3)cc12 (stereo unspecified)	80.3*	2.9	.	92.1	-2.9	-0.5	.	.	AHR act confirm=50.5*;PXR act counter=11.1*
C[C@]12CCC3[C@@H](CC[C@@H]4C[C@H](O)CC[C@]34C)[C@@H]1CCC2=O (stereo partly specified)	-1.2	3.2	.	66.4	-3.2	0.4	.	.
CC(=O)O[C@@H]1/C=C/[C@](C)(O)C[C@@H](C)C/C=C/[C@H]2[C@H](O)C(C)=C(C)[C@H]3[C@H](Cc4ccccc4)NC(=O)[C@@]123	-3.1	.	.	87.7	.	.	.	.
CC(C)S(=O)(=O)N1Cc2ccc(Br)cc2-n2nncc2C1	.	.	.	.	.	-6.3	.	.
CNC(=O)Oc1cccc(-c2cn3cc(Cl)ccc3n2)c1	95.7*	2.0	5.0	94.0	-2.0	4.2	.	.	AHR act confirm=32.8;PXR act counter=12.5*
C[C@]12CCC3C(C[C@@H](O)[C@H]4C[C@@H](O)CC[C@]34C)C1CC[C@@H]2O (stereo partly specified)	-1.3	37.7	.	103.9	-37.7	-1.0	95.5	95.0
c1ccc(-c2nc3ccccc3nc2-c2ccc(CN3CCC(n4nnc5ccccc54)CC3)cc2)cc1	.	.	.	.	.	-2.7	.	.
CCOC(=O)c1c(C)n(CCOC)c2ccc(O)cc12	91.7*	-6.6	15.5	106.9	6.6	2.8	.	.	AHR act confirm=79.7*;PXR act counter=19.0*
NCCc1c(Cc2ccccc2)[nH]c2ccccc12	7.7	.	.	103.6	.	-3.6	.	.
C[C@]12CCC3C(CC[C@H]4C[C@@H](O)CC[C@]34C)C1CC[C@@H]2OC(=O)[C@H](N)CCCCN (stereo partly specified)	-0.4	-9.8	.	81.8	9.8	1.7	72.8	98.3
CC(N)Cc1c[nH]c2ccc(O)cc12 (stereo unspecified)	.	8.5	.	.	-8.5	1.6	.	.
Cc1ccc(OC(=O)N(C)C[C@H]2OCc3cnnn3CCCC(=O)N([C@H](C)CO)C[C@@H]2C)cc1	.	.	.	.	.	-3.7	.	.
C[C@]12CCC3C(CC[C@H]4C[C@@H](O)CC[C@]34C)C1CCC2=O (stereo partly specified)	-0.5	-3.3	.	62.7*	3.3	.	90.0	102.8
Cc1ccc[n+](CC(O)Cn2c3ccccc3c3ccccc32)c1 (stereo unspecified)	4.8	6.5	-1.8	52.3*	-6.5	-1.7	92.0	90.7
CN(C)C(=O)Oc1ccc(Cl)c2ccccc12	6.8	-2.8	-0.4	95.2	2.8	-3.8	.	.
CC(C)OC(=O)c1c(N)n(Cc2ccco2)c2nc3ccccc3nc12	41.2	1.9	.	121.4	-1.9	-0.8	.	.
CC(C)(C)c1ccc(C(=O)C2CCCN(C3CCC3)C2)cc1 (stereo unspecified)	5.1	9.0	20.4	64.7*	-9.0	-0.5	121.3	118.7
O=S(=O)(c1ccc(Cl)cc1)N1Cc2ccc(Br)cc2-n2nncc2C1	.	.	.	.	.	-5.3	.	.
Cc1ccc2nc3c(cc2c1)CC1(C(=O)N(C)C(=O)N(C)C1=O)C1CCCCN31 (stereo unspecified)	85.2*	-22.8	-2.0	107.1	22.8	4.8	.	.	AHR act confirm=78.3*;PXR act counter=71.8*
CNc1ccc2nc3ccccc3[n+](C)c2c1	9.8	-2.7	-2.3	61.9*	2.7	-4.0	61.6*	110.3
CC(NC(=O)OCc1ccccc1)P(=O)(Oc1ccccc1)Oc1ccccc1 (stereo unspecified)	.	.	.	.	.	-1.0	.	.
C[C@]12CCC3C(CC[C@@H]4[C@H]5O[C@H]5CC[C@]34C)C1CC[C@@H]2O (stereo partly specified)	.	-4.4	.	.	4.4	1.2	77.7	92.6
CC12CCC3C(CCC4CC(=O)C(C(O)C(F)(F)F)CC43C)C1CCC2O (stereo unspecified)	.	-7.2	.	.	7.2	-3.2	101.2	115.5
C[C@]12CCC3C(CC[C@H]4C[C@@H](O)CC[C@]34C)C1[C@H]1CN=N[C@H]1[C@@H]2O (stereo partly specified)	-0.7	13.0	.	107.8	-13.0	-4.9	133.8	120.4
Cc1ccc(-n2c(=S)[nH]c3ccc(C)cc3c2=O)cc1	.	.	.	.	.	5.4	.	.
SMILES	AHR act	SR-BI uptake up	Hep lipid drop	Yeast superoxide	SR-BI DiI inh	SMARCA2 activ	Superoxide pick	DHE counter	others
C[C@]12CCC3C(CC[C@H]4C[C@@H](O)CC[C@]34C)C1C[C@@H](Br)[C@H]2O (stereo partly specified)	-1.4	.	.	77.0	.	-2.7	104.0	112.5
CC(Cc1ccccc1)NC(=O)Cc1ccc([N+](=O)[O-])cc1 (stereo unspecified)	1.6	-12.0	9.3	99.8	12.0	-3.8	.	.
COc1ccc(-n2c(O)c(C(C)=NCC3CCCO3)c(=O)[nH]c2=O)cc1 (stereo unspecified)	-5.2	28.8	-0.5	55.8*	-28.8	-4.0	107.1	126.2
COC(=O)c1cn(Cc2ccc(F)cc2)c2ccccc12	.	.	.	.	.	-1.9	.	.
O=C(NCCN1CCC2(CC1)C(=O)NCN2c1ccccc1)c1cccs1	.	.	.	.	.	-5.4	.	.
O=C(Nc1ccc(F)c([N+](=O)[O-])c1)N1C[C@H]2C[C@@H](C1)c1cccc(=O)n1C2	0.5	16.6	-10.1	111.1	-16.6	2.1	.	.
Cc1ccc2cc(C=C(C#N)C#N)c(Cl)nc2c1	87.9*	6.9	-12.9	114.9	-6.9	-1.1	.	.	AHR act confirm=30.8;PXR act counter=20.8*
C=C1[C@@H](C)C2[C@H](Cc3ccccc3)NC(=O)[C@]23[C@H](OC(C)=O)/C=C/[C@@](C)(O)C(=O)[C@@H](C)C/C=C/[C@H]3[C@@H]1O (stereo partly specified)	.	.	.	.	.	6.1	.	.
CCOc1ccc(C2SCC(=O)Nc3c2c(=O)[nH]n3C2CCCCCC2)cc1 (stereo unspecified)	2.4	-9.7	.	61.6*	9.7	-3.6	104.5	96.1
CC[C@]12CCN(CC3(O)CC3)C(Cc3ccc(O)cc31)C2(C)C	.	.	.	.	.	2.6	.	.
CSCCC(NC(=O)CCC(=O)OC1CC[C@H]2[C@@H]3CC[C@H]4CC(=O)CC[C@]4(C)[C@H]3CC[C@]12C)C(=O)O (stereo partly specified)	-0.9	12.5	-16.2	97.3	-12.5	1.9	83.5	105.2
C[C@]12CCC(=O)C[C@H]1CC[C@@H]1[C@@H]2CC[C@]2(C)[C@@H](O)CC[C@@H]12	-0.3	.	.	73.3	.	.	99.0	117.8
